Reference: ChEMBL document CHEMBL1139725, “Synthesis and SAR of novel hydantoin derivatives as selective androgen receptor modulators” (2006)
Active and inactive are the calls of the source. The calls are words filed in the database; no cut-off is given here.

Experiments:
Rattus norvegicus [1] = experiment: Inhibition of prostate weight in Sprague-Dawley rat at 2 mg/day, po relative to control; type: functional, Prostate gland
Outline: (§1)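 Five-day antagonist assay in immature (about 50 g) castrated male Sprague–Dawley rats. Compound given po in 20% cyclodextrin once daily at 2 mg/day for 5 days, with testosterone propionate co-dosed sc in sesame oil at 0.1 mg/d ([…]). Read-out is % inhibition of testosterone-enhanced tissue weight, with vehicle control set to 100% and testosterone-alone control to 0%; n = 3/group.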

Rattus norvegicus [2] = experiment: Stimulation of prostate weight in Sprague-Dawley rat at 2 mg/day, po relative to testosterone; type: functional, Prostate gland
Outline: (§2)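 Agonist mode of a five-day modified Hershberger assay in immature (about 50 g) castrated male Sprague–Dawley rats. Activity is % stimulation of tissue weight, with vehicle-treated control set to 0% and testosterone-alone control to 100%.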

Rattus norvegicus [3] = organism: Rattus norvegicus; experiment: Stimulation of levator ani muscle weight in Sprague-Dawley rat relative to testosterone; type: functional; outline: as §2
Rattus norvegicus [4] = organism: Rattus norvegicus; experiment: Stimulation of levator ani muscle weight in Sprague-Dawley rat at 2 mg/day relative to testosterone; type: functional; outline: as §2
Rattus norvegicus [5] = experiment: Inhibition of seminal vesicle weight in Sprague-Dawley rat at 2 mg/day, po relative to control; type: functional; outline: as §1
Rattus norvegicus [6] = organism: Rattus norvegicus; experiment: Stimulation of prostate weight in Sprague-Dawley rat relative to testosterone; type: functional, organism-based; settings: Prostate gland
Outline: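 Immature castrated male Sprague–Dawley rats (about 50 g) were dosed for five days. Prostate weight was expressed as percent stimulation: vehicle-treated controls were set to 0% and testosterone-alone controls to 100%. The testosterone propionate reference was given subcutaneously at the nape of the neck at 5 mg/kg in sesame oil.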

Rattus norvegicus [7] = experiment: Stimulation of prostate weight in Sprague-Dawley rat at 5 mg/kg, sc; type: functional, Prostate gland; settings: route subcutaneous
Outline: (§3)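 Testosterone propionate injected sc at the nape of the neck at 5 mg/kg in sesame oil, in immature (about 50 g) castrated male Sprague–Dawley rats in a five-day modified Hershberger assay. Read-out is stimulation of tissue weight.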

Rattus norvegicus [8] = experiment: Stimulation of levator ani muscle weight Sprague-Dawley rat at 5 mg/kg, sc; type: functional; settings: route subcutaneous; outline: as §3
Rattus norvegicus [9] = organism: Rattus norvegicus; experiment: Stimulation of prostate weight in Sprague-Dawley rat at 3 mg/day relative to testosterone; type: functional, Prostate gland; outline: as §2

CCOC(=O)C1=NN2C(=O)N(c3ccc(C#N)c(C(F)(F)F)c3)C(=O)C2(C)C1 (stereo unspecified)
Inhibition (Rattus norvegicus [1]): 16% | Activity (Rattus norvegicus [2]): <10% | Activity (Rattus norvegicus [3]): <10%

C[C@@]12CC(C(F)(F)F)=NN1[S+]([O-])N(c1ccc(C#N)c(C(F)(F)F)c1)C2=O (stereo partly specified)
Inhibition (Rattus norvegicus [1]): 41% | Activity (Rattus norvegicus [2]): 58% | Activity (Rattus norvegicus [4]): 117%

C[C@@]12CCCN1C(=O)N(c1ccc(Cl)c(Cl)c1)C2=O
Inhibition (Rattus norvegicus [5]): 16% | Inhibition (Rattus norvegicus [1]): 11% | Activity (Rattus norvegicus [2]; Prostate gland): inactive | Activity (Rattus norvegicus [3]): inactive | Activity (Rattus norvegicus [6]): inactive

CCOC(=O)C1=NN2C(=O)C(=O)N(c3ccc(C#N)c(C(F)(F)F)c3)C(=O)C2(C)C1 (stereo unspecified)
Inhibition (Rattus norvegicus [1]): 15% | Activity (Rattus norvegicus [2]): <10% | Activity (Rattus norvegicus [4]): <10%

C[C@@]12CC(C(F)(F)F)=NN1C(=O)C(=O)N(c1ccc(C#N)c(C(F)(F)F)c1)C2=O
Inhibition (Rattus norvegicus [1]): 27% | Activity (Rattus norvegicus [2]): 12% | Activity (Rattus norvegicus [4]): 21%

CCC(=O)O[C@H]1CC[C@H]2[C@@H]3CCC4=CC(=O)CC[C@]4(C)[C@H]3CC[C@]12C [TESTOSTERONE PROPIONATE]
Activity (Rattus norvegicus [7]): 100% | Activity (Rattus norvegicus [8]): 100%

CC12COC(=O)N1C(=O)N(c1ccc(C#N)c(C(F)(F)F)c1)C2=O (stereo unspecified)
Inhibition (Rattus norvegicus [5]): 80% | Inhibition (Rattus norvegicus [1]): 75%

CC12CNC(=O)N1C(=O)N(c1ccc(C#N)c(C(F)(F)F)c1)C2=O (stereo unspecified)
Inhibition (Rattus norvegicus [5]): 86% | Inhibition (Rattus norvegicus [1]): 79%

CC12CC=NN1C(=O)N(c1ccc(C#N)c(C(F)(F)F)c1)C2=O (stereo unspecified)
Inhibition (Rattus norvegicus [1]): 26% | Activity (Rattus norvegicus [2]): <10% | Activity (Rattus norvegicus [4]): <10%

C[C@@]12CCCN1C(=S)N(c1ccc(Cl)c(C(F)(F)F)c1)C2=O
Inhibition (Rattus norvegicus [5]): <10% | Inhibition (Rattus norvegicus [1]): 19% | Activity (Rattus norvegicus [3]): inactive | Activity (Rattus norvegicus [6]): inactive

C[C@@]12CC(C(F)(F)F)=NN1C(=O)N(c1ccc(C#N)c(C(F)(F)F)c1)C2=O
Inhibition (Rattus norvegicus [1]): 26% | Activity (Rattus norvegicus [9]): 11% | Activity (Rattus norvegicus [3]): 75%

CN1CC2(C)C(=O)N(c3ccc(C#N)c(C(F)(F)F)c3)C(=O)N2C1=O (stereo unspecified)
Inhibition (Rattus norvegicus [5]): 85% | Inhibition (Rattus norvegicus [1]): 87%

CC(=O)Nc1ccc(C2=NN3C(=O)N(c4ccc(C#N)c(C(F)(F)F)c4)C(=O)C3(C)C2)cc1 (stereo unspecified)
Inhibition (Rattus norvegicus [1]): 25% | Activity (Rattus norvegicus [2]): <10% | Activity (Rattus norvegicus [4]): 13%

C[C@@]12CCCN1C(=O)N(c1ccc(C#N)c(C(F)(F)F)c1)C2=O
Inhibition (Rattus norvegicus [5]): <10% | Inhibition (Rattus norvegicus [1]): 69% | Activity (Rattus norvegicus [3]): inactive | Activity (Rattus norvegicus [6]): inactive

C[C@@]12CCCN1C(=O)N(c1ccc(Cl)c(C(F)(F)F)c1)C2=O
Inhibition (Rattus norvegicus [5]): <10% | Inhibition (Rattus norvegicus [1]): 32% | Activity (Rattus norvegicus [3]): inactive | Activity (Rattus norvegicus [6]): inactive

CCOC(=O)C1=NN2C(=O)N(c3ccc([N+](=O)[O-])c(C(F)(F)F)c3)C(=O)C2(C)C1 (stereo unspecified)
Inhibition (Rattus norvegicus [1]): 35% | Activity (Rattus norvegicus [2]): <10% | Activity (Rattus norvegicus [4]): <10%

CC12CC(C(F)(F)F)=NN1C(=O)N(c1ccc([N+](=O)[O-])c(C(F)(F)F)c1)C2=O (stereo unspecified)
Inhibition (Rattus norvegicus [1]): 39% | Activity (Rattus norvegicus [2]): 51% | Activity (Rattus norvegicus [4]): 73%

CC12CNC(=O)N1C(=O)N(c1ccc([N+](=O)[O-])c(C(F)(F)F)c1)C2=O (stereo unspecified)
Inhibition (Rattus norvegicus [5]): 15% | Inhibition (Rattus norvegicus [1]): 32%

CC12COC(=O)N1C(=O)N(c1ccc(Cl)c(C(F)(F)F)c1)C2=O (stereo unspecified)
Inhibition (Rattus norvegicus [5]): 51% | Inhibition (Rattus norvegicus [1]): 55%

C[C@]12CC(C(F)(F)F)=NN1C(=O)N(c1ccc(C#N)c(C(F)(F)F)c1)C2=O
Inhibition (Rattus norvegicus [1]): 21% | Activity (Rattus norvegicus [9]): 14% | Activity (Rattus norvegicus [3]): 42%

C[C@@]12CCCN1C(=S)N(c1ccc(Cl)c(Cl)c1)C2=O
Inhibition (Rattus norvegicus [5]): 27% | Inhibition (Rattus norvegicus [1]): 17% | Activity (Rattus norvegicus [2]; Prostate gland): inactive | Activity (Rattus norvegicus [3]): inactive | Activity (Rattus norvegicus [6]): inactive

C[C@@]12CCCN1C(=S)N(c1ccc(C#N)c(C(F)(F)F)c1)C2=O
Inhibition (Rattus norvegicus [5]): 95% | Inhibition (Rattus norvegicus [1]): 78% | Activity (Rattus norvegicus [3]): inactive | Activity (Rattus norvegicus [6]): inactive

CC12CNC(=O)N1C(=O)N(c1ccc(Cl)c(C(F)(F)F)c1)C2=O (stereo unspecified)
Inhibition (Rattus norvegicus [5]): 19% | Inhibition (Rattus norvegicus [1]): 33%

C[C@@]12CC(C(F)(F)F)=NN1S(=O)(=O)N(c1ccc(C#N)c(C(F)(F)F)c1)C2=O
Inhibition (Rattus norvegicus [1]): 28% | Activity (Rattus norvegicus [2]): 41% | Activity (Rattus norvegicus [4]): 66%

CC12COC(=O)N1C(=O)N(c1ccc([N+](=O)[O-])c(C(F)(F)F)c1)C2=O (stereo unspecified)
Inhibition (Rattus norvegicus [5]): 28% | Inhibition (Rattus norvegicus [1]): 43%

CC(O)(CS(=O)(=O)c1ccc(F)cc1)C(=O)Nc1ccc(C#N)c(C(F)(F)F)c1 (stereo unspecified) [BICALUTAMIDE]
Inhibition (Rattus norvegicus [5]): 80% | Inhibition (Rattus norvegicus [1]): 70% | Activity (Rattus norvegicus [3]): inactive | Activity (Rattus norvegicus [6]): inactive

CN1CC2(C)C(=O)N(c3ccc(Cl)c(C(F)(F)F)c3)C(=O)N2C1=O (stereo unspecified)
Inhibition (Rattus norvegicus [5]): 85% | Inhibition (Rattus norvegicus [1]): 77%
